Published values gathered from unrelated publications.
Protocols differ between the studies behind these lines.
Cell line: A549
Effect on: cell growth or viability

SMILES	technique	time	notes	IC50 [µM]
Cc1nc(Nc2ccc3c(c2)/C(=C/c2ccccc2)C(=O)N3Cc2ccccc2)c2ccccc2n1	MTT			44.7
Cc1ccc2c(-c3cc4c(CNCc5cccnc5)cnc(C)c4o3)cc(=O)oc2c1C	MTT	72 h		36.4
Cc1nc(Nc2ccc3c(c2)C(C)(C)C(=O)N3)c2ccccc2n1	MTT			3.21
O=C(C=Cc1ccccc1)Nc1cc(-c2ccnc(N3CCC(O)CC3)c2)ccn1	MTT	72 h		0.085
C[C@H](CCC(=O)O)[C@H]1CC[C@H]2[C@@H]3CC[C@@H]4C[C@H](O)CC[C@]4(C)[C@H]3CC[C@]12C	MTT	72 h		70
Cc1ncc(CN2CCc3ccccc3C2)c2cc(C(=O)c3ccc4c(c3)OCCO4)oc12	MTT	72 h		28.2
CNC(=O)c1cc(Oc2ccc(NC(=O)Nc3ccc(Cl)c(C(F)(F)F)c3)cc2)ccn1	MTT	72 h		5.58
CN(C)C/C=C/C(=O)Nc1cc2c(Nc3ccc(F)c(Cl)c3)ncnc2cc1O[C@H]1CCOC1	MTT	72 h		48.5
O=C(O)c1ccc2c(c1)nc(Nc1cccc(Cl)c1)c1ccncc12	crystal violet	48 h		10.5
Cc1nc(N(Cc2ccccc2)c2ccc3c(c2)/C(=C/c2ccccc2)C(=O)N3Cc2ccccc2)c2ccccc2n1 (mixture of isomers)	MTT			0.64
C=C(F)C(=O)N1CCN(c2nc(OC[C@@H]3CCCN3C)nc3c2CCN(c2cccc4cccc(Cl)c24)C3)C[C@@H]1CC#N	ATP luminescence		3D culture	> 1
Cc1nc(Nc2ccc3c(c2)/C(=C/c2ccccc2C)C(=O)N3)c2ccccc2n1	MTT			18.2
C=CC(=O)Nc1cc(Nc2nccc(-c3cn(C)c4ccccc34)n2)c(OC)cc1N(C)CCN(C)C	MTT	72 h		28.2
